These results are taken from ChEMBL document CHEMBL2057099, “Synthesis of rocaglamide hydroxamates and related compounds as eukaryotic translation inhibitors: synthetic and biological studies” (J Med Chem, 2012).

In data set [1] the target is T1, Eukaryotic initiation factor 4A-I (Homo sapiens, UniProt P60842). As to the kind of experiment: Inhibition of recombinant eIF4A1 assessed as eIF4A1/[32P]mRNA complex formation at 1 to 10 uM after 10 mins by scintillation counting in presence of hippuristanol.
T1 sequence (P60842 whole entry): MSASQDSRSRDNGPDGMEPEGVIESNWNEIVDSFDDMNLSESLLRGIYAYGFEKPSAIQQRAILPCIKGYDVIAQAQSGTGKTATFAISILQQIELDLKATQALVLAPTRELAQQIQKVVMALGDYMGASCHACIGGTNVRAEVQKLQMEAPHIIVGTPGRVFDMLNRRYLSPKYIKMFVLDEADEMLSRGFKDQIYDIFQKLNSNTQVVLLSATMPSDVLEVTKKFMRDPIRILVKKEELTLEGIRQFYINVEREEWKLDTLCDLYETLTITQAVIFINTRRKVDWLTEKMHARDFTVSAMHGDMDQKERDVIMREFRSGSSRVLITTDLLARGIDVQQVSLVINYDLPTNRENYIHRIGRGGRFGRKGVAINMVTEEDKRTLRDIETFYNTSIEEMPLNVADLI
Data set [2] relates to BJAB. The data set can be described thus: Cytotoxicity against human BJAB cells after 72 hrs by PI-staining based flow cytometric analysis. The data set is classed as functional, cell-based. In a few lines: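 BJAB cells exposed 72 h to a concentration series. Viability by propidium iodide staining and flow cytometry, plotted relative to vehicle (DMSO). Mean of three experiments.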
On the technique in general: In flow cytometry, cells or beads pass a laser one at a time.

Data set [3] has as its target T1, Eukaryotic initiation factor 4A-I. The data set can be described thus: Inhibition of recombinant eIF4A1 assessed as eIF4A1/[32P]mRNA complex formation after 10 mins by scintillation counting. In a few lines: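 Binding of eIF4AI to radiolabelled RNA. Mean of three experiments with standard error of the mean.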
Data set [4] has the same target. The data set can be described thus: Inhibition of eIF4A1-mediated protein synthesis in human BJAB cells assessed as inhibition of [35S]Met incorporation after 72 hr by scintillation counting. Format: cell-based. In a few lines:
(§1)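 BJAB lymphoma cells exposed to compound for 1 h or 72 h. Protein synthesis measured as 35S-Met incorporation, normalised to total protein content and expressed relative to DMSO vehicle. Duplicates.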

For data set [5] the target is unchanged. The data set can be described thus: Inhibition of recombinant eIF4A1 assessed as depletion of eIF4A1/2 from eIF4F complex at 1 to 10 uM after 1 hr by Western blot analysis. The method in brief:
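eIF4F complex isolated by m7GTP affinity purification. Eluates resolved on 10% SDS-PAGE, then Western blot for eIF4E and eIF4AI/II.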

Data set [6] concerns lymphoma. As to the kind of experiment: Potentiation of doxorubicin antitumor activity against mouse Eu-myc/myr-AKT lymphoma cells xenografted in C57Bl/6 mouse assessed as tumor-free survival at 0.2 mg/kg, ip administered daily for 5 days. Format: functional, organism-based. Also on record: dose 0.2 mg/kg. In a few lines: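 C57Bl/6 mice, 6-8 weeks old, received 10^6 Eμ-myc/(myr)Akt lymphoma cells intravenously. Dosing began when tumours were palpable: test agent 0.2 mg/kg i.p. daily for 5 d in PEG 400/5.2% Tween 80, with doxorubicin 10 mg/kg given once on day 2. n=5 per group. Read-out was tumour-free survival (Kaplan-Meier).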

The target of data set [7] is T1, Eukaryotic initiation factor 4A-I. The data set can be described thus: Inhibition of eIF4A1-mediated protein synthesis in human BJAB cells assessed as inhibition of [35S]Met incorporation after 1 hr by scintillation counting. The data set is classed as cell-based. In a few lines: as §1
Data set [8] is described as follows: Metabolic stability in human liver microsomes assessed as compound remaining after 1 hr. Format: ADME, Microsome. Conditions: read-out: Stability. The method in brief: (§2)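 Incubation with human or murine liver microsomes, read as percent compound remaining after 1 h.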
Data set [9] is described as follows: Permeability of the compound by PAMPA assay at pH 6.2. The data set is classed as ADME. In general terms: The PAMPA barrier holds no transporters, so it reflects passive diffusion.
Data set [10] has as its system Mus musculus. The data set can be described thus: Hematotoxicity in C57Bl/6 mouse assessed as effect on Ly-6G myeloid cells at 0.2 mg/kg, ip administered for 5 days measured 2 hrs post last dose by FACS analysis. Format: organism-based. Also on record: dose 0.2 mg/kg, route intraperitoneal. Conditions: in vivo.
The subject of data set [11] is Mus musculus. The data set can be described thus: Hematotoxicity in C57Bl/6 mouse assessed as effect on B220 pre-B/B cells at 0.2 mg/kg, ip administered for 5 days measured 2 hrs post last dose by FACS analysis. Format: organism-based. Also on record: dose 0.2 mg/kg, route intraperitoneal. Conditions: in vivo.
The target of data set [12] is Eukaryotic initiation factor 4A-I (Oryctolagus cuniculus) (UniProt P29562). As to the kind of experiment: Inhibition of eIF4A1-mediated FF/HCV/Ren cap-dependent mRNA translation in rabbit reticulocyte lysate by reporter gene assay. For orientation: In a reporter assay the amount or activity of a reporter protein is the signal.
Chain of Eukaryotic initiation factor 4A-I (Oryctolagus cuniculus) (P29562 whole entry): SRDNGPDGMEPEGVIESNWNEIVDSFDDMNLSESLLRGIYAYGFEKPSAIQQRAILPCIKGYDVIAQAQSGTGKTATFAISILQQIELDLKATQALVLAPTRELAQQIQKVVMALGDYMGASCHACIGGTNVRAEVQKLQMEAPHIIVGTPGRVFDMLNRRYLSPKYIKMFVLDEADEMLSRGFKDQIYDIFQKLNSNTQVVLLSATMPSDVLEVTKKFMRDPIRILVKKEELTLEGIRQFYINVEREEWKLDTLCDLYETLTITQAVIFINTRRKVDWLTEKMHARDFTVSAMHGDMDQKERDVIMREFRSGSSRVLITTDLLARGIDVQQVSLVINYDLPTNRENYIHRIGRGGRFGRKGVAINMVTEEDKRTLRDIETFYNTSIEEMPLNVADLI
Data set [13] is described as follows: Solubility of the compound at pH 5. The data set is classed as physicochemical. Particulars: buffer. The method in brief: (§3)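 Solubility measured at pH 5.0, 6.2 and 7.4.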
The test system of data set [14] is Mus musculus. The data set can be described thus: Hematotoxicity in C57Bl/6 mouse assessed as effect on CD4 T cells at 0.2 mg/kg, ip administered for 5 days measured 2 hrs post last dose by FACS analysis. The data set is classed as organism-based, T-cell. Also on record: dose 0.2 mg/kg, route intraperitoneal. Conditions: in vivo.
Data set [15] in a line: Permeability of the compound by PAMPA assay at pH 5. The data set is classed as ADME.
Data set [16] is described as follows: Metabolic stability in human plasma assessed as compound remaining after 3 hrs. The data set is classed as ADME, cell-free. Particulars: read-out: Stability. The method in brief: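 Stability in human plasma measured as percent compound remaining after 3 h.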
Data set [17] is described as follows: Plasma protein binding in human after 4 hrs. The data set is classed as ADME, cell-free. Conditions: read-out: PPB (converted). The method in brief: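 Human plasma protein binding measured after 4 h exposure.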
A short description of data set [18]: Permeability of the compound by PAMPA assay at pH 7.4. Format: ADME.
Data set [19] concerns Mus musculus. As to the kind of experiment: Hematotoxicity in C57Bl/6 mouse assessed as effect on […] T cells at 0.2 mg/kg, ip administered for 5 days measured 2 hrs post last dose by FACS analysis. Format: organism-based, T-cell. Conditions: in vivo. Also on record: dose 0.2 mg/kg, route intraperitoneal.
Data set [20] can be described thus: Solubility of the compound at pH 6.2. The data set is classed as physicochemical. Particulars: buffer. In a few lines:
as §3

The nature of data set [21]: Metabolic stability in mouse liver microsomes assessed as compound remaining after 1 hr. Format: ADME, Microsome. Particulars: read-out: Stability. The method in brief: as §2
A short description of data set [22]: Solubility of the compound at pH 7.4. The data set is classed as physicochemical. Particulars: buffer. The method in brief:
as §3

For data set [23], the target named is T1, Eukaryotic initiation factor 4A-I. As to the kind of experiment: Inhibition of eIF4A1-mediated protein synthesis in human HeLA cells assessed as inhibition of [35S]Met incorporation by scintillation counting. The data set is classed as cell-based. The method in brief:
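HeLa cells treated with compound or DMSO vehicle. Protein synthesis measured as 35S-Met incorporation, normalised to total protein content and expressed relative to the DMSO control. Values are the average of duplicates with the error of the mean.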

The source made the active and inactive calls. The rule behind the calls is not given here.

On to `COC(=O)[C@H]1[C@@H](O)[C@@]2(O)c3c(OC)cc(O[C@@H]4O[C@@H]([C@H](O)CO)CO[C@H]4OC)cc3O[C@@]2(c2ccc(OC)cc2)[C@@H]1c1ccccc1`, for which the inhibition entry in data set [1] is “inactive”. Moreover, the inhibition entry in data set [2], in [4], in data set [5] and in [7] was “Active” throughout. Further, the inhibition result in data set [3] is “Dose-dependent effect”. Also, the result in data set [6] was Active.

Take `CONC(=O)[C@H]1[C@@H](O)[C@@]2(O)c3c(OC)cc(OC)cc3O[C@@]2(c2ccc(OC)cc2)[C@@H]1c1ccccc1`: in data set [1], the inhibition result is “inactive”. Moreover, the remaining at 1 h in data set [8] and in data set [21] was above 95% each time. Moreover, the IC50 (as a rule, the concentration that inhibits the measured activity by half) in [2] worked out at 1.5 nM; in data set [4], 0.5 nM; in [7], 20 nM. Also, the permeability result in [9], in data set [15] and in [18] was “permeable” in each case. Also, the Activity entry in [10], in data set [11], in data set [14] and in [19] was “Non-toxic” in each case. Further, the inhibition entry in [3] is “Dose-dependent effect”. In addition, the inhibition result in data set [5] and in [12] was “Active” throughout. Besides, the solubility in data set [13], in data set [20] and in [22] was above 150 mg/mL throughout. Besides, in [16], the remaining at 3 h came to 100%. The fraction unbound at 4 h in [17] was 0.18. For the same compound, the outcome in data set [6] was Active.

As to `CONC(=O)[C@@H]1[C@H](O)[C@]2(O)c3c(OC)cc(OC)cc3O[C@]2(c2ccc(OC)cc2)[C@H]1c1ccccc1`, the inhibition result in data set [12] was “inactive”.

`CONC(=O)C1C(O)C2(O)c3c(OC)cc(OC)cc3OC2(c2ccc(OC)cc2)C1c1ccccc1` (racemic): the inhibition entry in data set [12] is “Active”.

For `COc1ccc(C23Oc4cc(OC)cc(OC)c4C2(O)C(O)C(C(=O)NOCCOCCOCCNC(C)=O)C3c2ccccc2)cc1` (racemic), the inhibition result in data set [12] and in data set [23] was “Active” throughout.

On to `COc1ccc(C23Oc4cc(OC)cc(OC)c4C2(O)C(O)C(C(=O)NOCCO)C3c2ccccc2)cc1` (racemic), for which the inhibition result in data set [12] and in data set [23] was “Active” throughout.

Turning to `COc1ccc([C@@]23Oc4cc(OC)cc(OC)c4[C@]2(O)[C@H](O)[C@H](C(=O)c2ccc(CO)o2)[C@H]3c2ccccc2)cc1`, in [12], the inhibition result was “Active”.

As for `COc1ccc(C23Oc4cc(OC)cc(OC)c4C2(O)C(O)C(C(=O)NOCC2CC2)C3c2ccccc2)cc1` (racemic), the inhibition entry in data set [12] is “Active”.
